Laboratory results from ChEMBL document CHEMBL4312018, “Novel benzimidazole phosphonates as potential inhibitors of protein prenylation” (Bioorg Med Chem Lett, 2019).
Each block holds one compound with its values, some of them ahead of it. Calls of active or inactive are those of the source.

Experiments:
[1] = molecular target: T1, Geranylgeranyl transferase type-2 (Rattus norvegicus, UniProt Q08602+Q08603); assay: Inhibition of recombinant rat RabGGTase expressed in Escherichia coli using Rab7 as substrate and [3H]geranylgeranyl pyrophosphate after 20 mins by liquid scintillation analysis
T1 sequence (Q08603 whole entry): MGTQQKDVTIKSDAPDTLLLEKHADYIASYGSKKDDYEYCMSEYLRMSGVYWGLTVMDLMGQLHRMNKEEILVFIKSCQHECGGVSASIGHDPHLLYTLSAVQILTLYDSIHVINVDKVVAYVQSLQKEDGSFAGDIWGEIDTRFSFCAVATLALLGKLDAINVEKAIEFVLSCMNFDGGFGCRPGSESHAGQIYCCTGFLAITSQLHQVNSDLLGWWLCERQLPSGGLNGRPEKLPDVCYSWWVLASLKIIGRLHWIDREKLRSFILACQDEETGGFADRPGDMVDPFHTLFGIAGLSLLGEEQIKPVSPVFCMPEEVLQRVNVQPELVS
T1 sequence (Q08602 whole entry): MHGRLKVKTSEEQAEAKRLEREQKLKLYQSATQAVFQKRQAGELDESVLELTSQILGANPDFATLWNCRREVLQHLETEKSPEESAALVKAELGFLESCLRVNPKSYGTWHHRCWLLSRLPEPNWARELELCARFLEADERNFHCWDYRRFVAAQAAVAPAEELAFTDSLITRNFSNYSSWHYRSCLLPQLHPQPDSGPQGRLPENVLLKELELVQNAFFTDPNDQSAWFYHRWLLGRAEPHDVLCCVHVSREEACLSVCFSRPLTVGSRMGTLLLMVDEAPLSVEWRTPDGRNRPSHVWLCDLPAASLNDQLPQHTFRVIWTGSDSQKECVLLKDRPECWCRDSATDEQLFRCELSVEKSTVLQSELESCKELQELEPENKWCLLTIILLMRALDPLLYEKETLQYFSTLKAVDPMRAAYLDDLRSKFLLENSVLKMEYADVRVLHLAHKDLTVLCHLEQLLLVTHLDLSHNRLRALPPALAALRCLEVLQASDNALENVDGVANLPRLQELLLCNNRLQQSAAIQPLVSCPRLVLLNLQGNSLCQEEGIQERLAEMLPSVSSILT

[2] = molecular target: geranylgeranyltransferase type-I (Rattus norvegicus, UniProt P53610+Q04631); assay: Inhibition of recombinant rat GGtase-1 expressed in Escherichia coli using dansyl-GCVLL as substrate after 1.5 hrs by spectrofluorimetric analysis
[3] = molecular target: Protein farnesyltransferase (Rattus norvegicus, UniProt Q02293+Q04631); assay: Inhibition of recombinant rat FTase expressed in Escherichia coli using dansyl-GCVLS as substrate after 1.5 hrs by spectrofluorimetric analysis
[4] = molecular target: T2, Farnesyl pyrophosphate synthase (Homo sapiens, UniProt P14324); assay: Inhibition of FDPS (unknown origin) using [14C] IPP and GPP as substrate preincubated for 10 mins followed by substrate addition and measured after 30 min by liquid scintillation counting method
T2 sequence (P14324 whole entry): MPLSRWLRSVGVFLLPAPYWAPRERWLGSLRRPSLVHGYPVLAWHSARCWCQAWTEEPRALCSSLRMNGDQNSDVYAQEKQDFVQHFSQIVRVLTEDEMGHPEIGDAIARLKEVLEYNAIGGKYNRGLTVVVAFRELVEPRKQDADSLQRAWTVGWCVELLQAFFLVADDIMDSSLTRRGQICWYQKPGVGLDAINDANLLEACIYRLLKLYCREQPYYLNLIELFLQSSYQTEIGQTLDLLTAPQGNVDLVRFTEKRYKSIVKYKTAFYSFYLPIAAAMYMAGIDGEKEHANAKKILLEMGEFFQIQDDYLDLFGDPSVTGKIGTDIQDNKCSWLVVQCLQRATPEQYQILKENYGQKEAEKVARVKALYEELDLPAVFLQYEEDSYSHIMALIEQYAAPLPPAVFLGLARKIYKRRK

[5] = molecular target: T3, Geranylgeranyl pyrophosphate synthase (Homo sapiens, UniProt O95749); assay: Inhibition of GGDPS (unknown origin) using [14C] IPP and FPP as substrate preincubated for 10 mins followed by substrate addition and measured after 30 min by liquid scintillation counting method
T3 sequence (O95749 whole entry): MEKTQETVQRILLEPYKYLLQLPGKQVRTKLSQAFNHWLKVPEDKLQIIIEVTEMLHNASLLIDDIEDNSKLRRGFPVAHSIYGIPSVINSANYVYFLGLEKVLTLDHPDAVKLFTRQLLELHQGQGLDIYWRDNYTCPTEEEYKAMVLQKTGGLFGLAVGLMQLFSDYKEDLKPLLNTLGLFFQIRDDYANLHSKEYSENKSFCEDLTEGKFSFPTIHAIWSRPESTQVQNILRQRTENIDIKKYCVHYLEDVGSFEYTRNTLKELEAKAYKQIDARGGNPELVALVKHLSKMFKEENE

[6] = molecular target: T4, Geranylgeranyl transferase type-2 (Homo sapiens) (UniProt P53611+Q92696); assay: Inhibition of GGtase-2 in human cells assessed as minimum effective dose required for increase in intracellular lambda chain level after 48 hrs by ELISA; format: cell-based
Procedure, shortened: (§1)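 The lowest effective concentration in RPMI-8226 cells after 48 h requires both criteria below: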

[7] = molecular target: T4, Geranylgeranyl transferase type-2 (Homo sapiens); assay: Inhibition of GGtase-2 in human cells assessed as minimum effective dose causing => 20% decrease in Rab6 level after 48 hrs by immunoblot analysis; format: cell-based; procedure, shortened: as §1
[8] = molecular target: T5, Protein farnesyltransferase (Homo sapiens) (UniProt P49354+P49356); assay: Inhibition of FTase in human RPMI8226 cells assessed as disruption of H-ras farnesylation at 1 to 5 mM incubated for 48 hrs by immunoblot analysis; format: cell-based
[9] = molecular target: T6, Geranylgeranyl transferase type I (Homo sapiens) (UniProt P49354+P53609); assay: Inhibition of GGtase-1 in human RPMI8226 cells assessed as disruption of Rap1a geranylgeranylation at 1 to 5 mM incubated for 48 hrs by immunoblot analysis; format: cell-based
[10] = molecular target: T4, Geranylgeranyl transferase type-2 (Homo sapiens); assay: Inhibition of GGtase-2 in human RPMI8226 cells assessed as increase in intracellular lambda light chain level at 1 to 5 mM incubated for 48 hrs […]; format: cell-based
Procedure, shortened: (§2)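 RPMI-8226 cells were incubated 48 h with the compound or medium alone. Intracellular lambda light chain was quantified by ELISA and expressed as percent of untreated control (mean ± SD, n=3). Significance versus control was judged by t-test, p<0.05.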

[11] = molecular target: T4, Geranylgeranyl transferase type-2 (Homo sapiens); assay: Inhibition of GGTase-2 in human RPMI8226 cells assessed as ratio of calnexin to Rab6 level at 1 mM after 48 hrs by immunoblot analysis relative to control; format: cell-based
Procedure, shortened: (§3)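 After 48 h treatment, RPMI-8226 cells were extracted with Triton X-114 to give a detergent (membrane) fraction, which was immunoblotted for Rab6. Rab6 band density was normalized to calnexin and expressed relative to untreated cells. Blots are representative of three independent studies.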

[12] = molecular target: T4, Geranylgeranyl transferase type-2 (Homo sapiens); assay: Inhibition of GGTase-2 in human RPMI8226 cells assessed as ratio of calnexin to Rab6 level at […] after 48 hrs by immunoblot analysis relative to control; format: cell-based
[13] = molecular target: T4, Geranylgeranyl transferase type-2 (Homo sapiens); assay: Inhibition of GGTase-2 in human RPMI8226 cells assessed as ratio of calnexin to Rab6 level at 5 mM after 48 hrs by immunoblot analysis relative to control; format: cell-based; procedure, shortened: as §3
[14] = molecular target: T7, Farnesyl pyrophosphate synthase (Homo sapiens) (UniProt P14324)
T7 sequence (whole entry): T2 sequence (P14324 whole entry)

[15] = molecular target: T7, Farnesyl pyrophosphate synthase (Homo sapiens); remark: listed apart in the source
[16] = molecular target: T5, Protein farnesyltransferase (Homo sapiens); assay: Inhibition of FTase in human RPMI8226 cells assessed as disruption of H-ras farnesylation at 10 to 100 uM incubated for 48 hrs by immunoblot analysis; format: cell-based
[17] = molecular target: T6, Geranylgeranyl transferase type I (Homo sapiens); assay: Inhibition of GGtase-1 in human RPMI8226 cells assessed as disruption of Rap1a geranylgeranylation at 10 to 100 uM incubated for 48 hrs by immunoblot analysis; format: cell-based
[18] = molecular target: T4, Geranylgeranyl transferase type-2 (Homo sapiens); assay: Inhibition of GGtase-2 in human RPMI8226 cells assessed as accumulation of intracellular lambda light chain level at 10 to 100 uM after 48 hrs by immunoblot analysis; format: cell-based
[19] = molecular target: T5, Protein farnesyltransferase (Homo sapiens); assay: Inhibition of FTase in human RPMI8226 cells assessed as disruption of H-ras farnesylation at 10 to 100 uM after 48 hrs in presence of lovastatin by immunoblot analysis; format: cell-based
Procedure, shortened: (§4)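 Whole-cell lysates were then immunoblotted for H-Ras and unmodified Rap1a, using an antibody specific to the unprenylated protein. β-tubulin was the loading control.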

[20] = molecular target: T6, Geranylgeranyl transferase type I (Homo sapiens); assay: Inhibition of GGtase-1 in human RPMI8226 cells assessed as disruption of Rap1a geranylgeranylation at 10 to 100 uM after 48 hrs in presence lovastatin by immunoblot analysis; format: cell-based; procedure, shortened: as §4
[21] = molecular target: T7, Farnesyl pyrophosphate synthase (Homo sapiens); assay: Inhibition of FDPS in human RPMI8226 cells assessed as unmodified Rap1a level at =< 5 mM after 48 hrs by immunoblot analysis; format: cell-based
Procedure, shortened: (§5)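 RPMI-8226 cells were exposed for 48 h. The lowest effective concentration counts only when two read-outs agree. Unmodified Rap1a must be visible on immunoblot of whole-cell lysate, using an antibody that detects only unmodified protein.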

[22] = molecular target: T7, Farnesyl pyrophosphate synthase (Homo sapiens); assay: Inhibition of FDPS in human RPMI8226 cells assessed as increase in intracellular lambda chain level at =< 5 mM after 48 hrs by ELISA; format: cell-based
Procedure, shortened: (§6)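 RPMI-8226 cells were exposed for 48 h, and intracellular lambda light chain was measured by ELISA as percent of untreated control. The lowest effective concentration also requires unmodified Rap1a to be visible on whole-cell-lysate immunoblot with an unmodified-specific antibody. The ELISA rise must be statistically significant.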

[23] = molecular target: T4, Geranylgeranyl transferase type-2 (Homo sapiens); assay: Inhibition of GGtase-2 in human cells assessed as increase in intracellular lambda chain at =< 5 mM level after 48 hrs by ELISA; format: cell-based; procedure, shortened: as §2
[24] = molecular target: T4, Geranylgeranyl transferase type-2 (Homo sapiens); assay: Inhibition of GGtase-2 in human cells assessed as decrease in Rab6 level at =< 5 mM after 48 hrs by immunoblot analysis relative to control; format: cell-based; procedure, shortened: as §3
[25] = molecular target: T7, Farnesyl pyrophosphate synthase (Homo sapiens); assay: Inhibition of FDPS in human RPMI8226 cells assessed as unmodified Rap1a level at =< 1 mM after 48 hrs by immunoblot analysis; format: cell-based; procedure, shortened: as §5
[26] = molecular target: T7, Farnesyl pyrophosphate synthase (Homo sapiens); assay: Inhibition of FDPS in human RPMI8226 cells assessed as increase in intracellular lambda chain level at =< 1mM after 48 hrs by ELISA; format: cell-based; procedure, shortened: as §6
[27] = molecular target: T4, Geranylgeranyl transferase type-2 (Homo sapiens); assay: Inhibition of GGtase-2 in human RPMI8226 cells assessed as increase in intracellular lambda chain at =< 1 mM level after 48 hrs by ELISA; format: cell-based; procedure, shortened: as §2
[28] = molecular target: T4, Geranylgeranyl transferase type-2 (Homo sapiens); assay: Inhibition of GGtase-2 in human RPMI8226 cells assessed as decrease in Rab6 level at =< 1 mM after 48 hrs by immunoblot analysis relative to control; format: cell-based; procedure, shortened: as §3
[29] = molecular target: T5, Protein farnesyltransferase (Homo sapiens); assay: Inhibition of FTase in human RPMI8226 cells assessed as disruption of H-ras farnesylation after 48 hrs by immunoblot analysis; format: cell-based
[30] = molecular target: T6, Geranylgeranyl transferase type I (Homo sapiens); assay: Inhibition of GGtase-1 in human RPMI8226 cells assessed as disruption of Rap1a geranylgeranylation after 48 hrs immunoblot analysis; format: cell-based

IC50 [1]: 198 µM | IC50 [2]: > 1000 µM | IC50 [3]: 125 µM | IC50 [4]: > 100 µM | IC50 [5]: > 100 µM | LED [6]: 1 mM | LED [7]: 1 mM | inhibition [8]: inactive | inhibition [9]: inactive | inhibition [10]: Active | fold change (FC) [11]: 0.6 | FC [12]: 0.4 | fold change (FC) [13]: 0.3 | LED [14]: 1 mM | LED [15]: 1 mM
SMILES: O=C(O)C(Cn1cnc2ccccc21)P(=O)(O)O (stereo unspecified)

IC50 [1]: > 1000 µM | IC50 [2]: > 1000 µM | IC50 [3]: 830 µM | IC50 [4]: 0.024 µM | IC50 [5]: 20.5 µM | LED [7]: 0.025 mM | inhibition [16]: Active | inhibition [17]: Active | inhibition [18]: Active | inhibition [19]: Active | inhibition [20]: Active
SMILES: O=P(O)(O)C(Cn1cnc2ccccc21)P(=O)(O)O

IC50 [1]: > 1000 µM | IC50 [2]: 145 µM | IC50 [3]: 450 µM | IC50 [4]: > 100 µM | IC50 [5]: > 100 µM | inhibition [21]: inactive | inhibition [22]: inactive | inhibition [23]: inactive | inhibition [24]: inactive
SMILES: O=C(O)C(Cn1cnc2cc(F)c(F)cc21)P(=O)(O)O (stereo unspecified)

IC50 [1]: > 1000 µM | IC50 [2]: > 1000 µM | IC50 [3]: > 1000 µM | IC50 [4]: 1 µM | IC50 [5]: > 100 µM | inhibition [25]: inactive | inhibition [26]: inactive | inhibition [27]: inactive | inhibition [28]: inactive | inhibition [29]: inactive | inhibition [30]: inactive
SMILES: CC(Cn1cnc2ccccc21)(P(=O)(O)O)P(=O)(O)O
